In publication PMC5691919 (ACS Chemical Neuroscience, 2017):
Values joined by “and” are separate entries in the source; they are usually repeats but may differ in a detail not shown here. Identical values can stand only once. “Also recorded” adds a separate entry of the source.

Tests used:
human KOR (CHO-KOR) [1] = target: T1, human KOR (CHO-KOR) (Homo sapiens, UniProt P41145); assay: [3H]-diprenorphine competitive displacement binding, CHO-KOR membranes
Outline: (§1)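 Membranes came from C6 glioma cells stably expressing rat MOR or DOR, or CHO cells stably expressing human KOR. Membranes (20 μg protein) in 50 mM Tris-HCl pH 7.4 were incubated with 0.2 nM [³H]-diprenorphine and varying test compound concentrations for 1 h at room temperature, then filtered on GF/C. Nonspecific binding was defined with 10 μM naloxone. Ki came from logistic nonlinear regression; at least three assays in duplicate.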

rat MOR (C6-MOR) [2] = target: T2, rat MOR (C6-MOR) (Rattus norvegicus, UniProt P33535); assay: Stimulation of [35S]-GTPγS binding, C6-MOR membranes; format: biochemical; conditions: for Emax: read-out: % stimulation MOR; for % stimulation MOR: percent maximal stimulation relative to DAMGO at 10 μM
Outline: (§2)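 Rat MOR or DOR (C6) and human KOR (CHO) membranes (10–20 μg protein) were incubated 1 h at 25 °C in 50 mM Tris-HCl, 100 mM NaCl, 5 mM MgCl₂, pH 7.4, with 0.1 nM [³⁵S]-GTPγS, 30 μM GDP and varying test compound concentrations, then filtered on GF/C. % stimulation was taken relative to 10 μM DAMGO (MOR), DPDPE (DOR) or U69,593 (KOR). EC50 came from nonlinear regression; at least three assays in duplicate.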

rat MOR (C6-MOR) [3] = target: T2, rat MOR (C6-MOR); assay: [3H]-diprenorphine competitive displacement binding, C6-MOR membranes
Outline: as §1

rat DOR (C6-DOR) [4] = target: T3, rat DOR (C6-DOR) (Rattus norvegicus, UniProt P33533); assay: [3H]-diprenorphine competitive displacement binding, C6-DOR membranes
Outline: as §1

human KOR (CHO-KOR) [5] = target: T1, human KOR (CHO-KOR); assay: Stimulation of [35S]-GTPγS binding, CHO-KOR membranes; format: biochemical; conditions: for EC50 KOR: [35S]-GTPγS binding, mean (SEM); for EC50 KOR / % stimulation KOR: dns: does not stimulate; for % stimulation KOR: percent maximal stimulation relative to U69,593 at 10 μM
Outline: as §2

rat DOR (C6-DOR) [6] = target: T3, rat DOR (C6-DOR); assay: Stimulation of [35S]-GTPγS binding, C6-DOR membranes; format: biochemical; conditions: for % stimulation DOR: percent maximal stimulation relative to DPDPE at 10 μM; for % stimulation DOR / EC50 DOR: dns: does not stimulate; for EC50 DOR: [35S]-GTPγS binding, mean (SEM)
Outline: as §2

[7] = displacement of [3H]-diprenorphine, mean (SEM), n = 3

SMILES | Ki (human KOR (CHO-KOR) [1]) | EC50 (rat MOR (C6-MOR) [2]) | Emax (rat MOR (C6-MOR) [2]) | Ki (rat MOR (C6-MOR) [3]) | Ki (rat DOR (C6-DOR) [4]) | EC50 (human KOR (CHO-KOR) [5]) | EC50 (rat DOR (C6-DOR) [6]) | % stimulation DOR (rat DOR (C6-DOR) [6]) | EC50 KOR (human KOR (CHO-KOR) [5]) | % stimulation KOR (human KOR (CHO-KOR) [5]) | % stimulation MOR (rat MOR (C6-MOR) [2]; dns: does not stimulate) | EC50 DOR (rat DOR (C6-DOR) [6]) | EC50 MOR (rat MOR (C6-MOR) [2]; [35S]-GTPγS binding, mean (SEM), dns: does not stimulate) | Binding, Ki KOR (human KOR (CHO-KOR) [1]; [7]) | Binding, Ki MOR (rat MOR (C6-MOR) [3]; [7])
COc1ccccc1Cc1ccc2c(c1)[C@H](NC(=O)[C@@H](N)Cc1c(C)cc(O)cc1C)CCN2 [Compound 4a] | 54 nM | 8.9 nM | 91% | 0.34 nM | 6.5 nM | 1000 nM | 130 nM | 16 (2.2) % | – | – | – | – | – | – | –
COc1cccc(Cc2ccc3c(c2)[C@H](NC(=O)[C@@H](N)Cc2c(C)cc(O)cc2C)CCN3)c1 [Compound 4b] | 27 nM | 4.4 nM | 99% | 0.11 nM | 5.4 nM | – | 230 nM | 10 (2.6) % | dns^d | displayed no agonist effect; also recorded: dns^d | – | – | – | – | –
COc1ccc(Cc2ccc3c(c2)[C@H](NC(=O)[C@@H](N)Cc2c(C)cc(O)cc2C)CCN3)cc1 [Compound 4c] | 100 nM | 9.3 nM | – | 0.29 nM | 15 nM | – | – | did not stimulate GTPγS binding; also recorded: eliminating stimulation; also recorded: dns^d | dns^d | displayed no agonist effect; also recorded: eliminating stimulation; also recorded: dns^d | 55 (3.4) % | dns^d | – | – | –
Cc1cc(O)cc(C)c1C[C@H](N)C(=O)N[C@@H]1CCNc2ccc(Cc3ccccc3O)cc21 [Compound 4d] | 5.7 nM | 9.8 nM | 89% | 0.26 nM | 5.6 nM | 270 nM | 1500 nM | – | – | 67% and 67 (3.5) % | – | – | – | – | –
Cc1cc(O)cc(C)c1C[C@H](N)C(=O)N[C@@H]1CCNc2ccc(Cc3cccc(O)c3)cc21 [Compound 4e] | 16 nM | 4.8 nM | 96% | 0.19 nM | 1.4 nM | 230 nM | 140 nM | 67% and 67 (1.6) % | – | – | – | – | – | – | –
Cc1cc(O)cc(C)c1C[C@H](N)C(=O)N[C@@H]1CCNc2ccc(Cc3ccc(O)cc3)cc21 [Compound 4f] | 420 nM | – | – | 1.7 nM | 130 nM | – | – | did not stimulate GTPγS binding; also recorded: dns^d | dns^d | displayed no agonist effect; also recorded: dns^d | no stimulation of GTP binding and dns | dns^d | dns | – | –
COc1cccc2c1CC(Cc1ccc3c(c1)[C@H](NC(=O)[C@@H](N)Cc1c(C)cc(O)cc1C)CCN3)C2 (stereo partly drawn) [Compound 8a] | 67 nM | 1.9 nM | – | – | 2.3 nM | – | – | dns^d | dns^d | low affinity KOR antagonists; also recorded: dns^d | 48 (2.9) % | dns^d | – | – | –
COc1ccc2c(c1)CC(Cc1ccc3c(c1)[C@H](NC(=O)[C@@H](N)Cc1c(C)cc(O)cc1C)CCN3)C2 (stereo partly drawn) [Compound 8b] | 33 nM | 7.9 nM | – | 0.08 nM | – | – | – | dns^d | dns | low affinity KOR antagonists and dns | 22 (3.7) % | dns^d | – | – | –
Cc1cc(O)cc(C)c1C[C@H](N)C(=O)N[C@@H]1CCNc2ccc(CC3Cc4cccc(O)c4C3)cc21 (stereo partly drawn) [Compound 8c] | 0.77 nM | – | – | – | – | 25 nM | – | no stimulation at DOR; also recorded: dns^d | – | 92% and 92 (3.6) % | 66 (3.3) % | dns^d | – | subnanomolar binding affinity | subnanomolar binding affinity
Cc1cc(O)cc(C)c1C[C@H](N)C(=O)N[C@@H]1CCNc2ccc(CC3Cc4ccc(O)cc4C3)cc21 (stereo partly drawn) [Compound 8d] | 41 nM | 7 nM | – | 0.82 nM | 15 nM | – | – | dns | dns | low affinity KOR antagonists and dns | 16 (2.4) % | dns | – | – | –
